Measured values taken from ChEMBL document CHEMBL5058577, “EUbOPEN Chemogenomics Library 2 (Multiplex)” (2022).

Test system: Fibroblast
Test: Multiplex assay against human fibroblast
Assay type: toxicity, cell-based
In short: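 At seeding, live cells were stained with Hoechst33342, BioTracker Green Microtubule Cytoskeleton Dye, MitoTracker Red and Annexin V Alexa Fluor 680. After compound addition they were imaged on a CQ1 microscope at 37°C and 5% CO2, and CellPathfinder machine-learning gating sorted them into Hoechst high-intensity objects or normal cells, with normal cells further split into healthy, pyknosed or fragmented nuclei and pyknosed cells into mitotic or apoptotic. Tubulin, mitochondrial-mass and membrane-permeability phenotypes are given as per cents of cells with healthy nuclei.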

[1] = 12 h, 1 µM, compound concentration 1 uM, replicate 1
[2] = 12 h, 1 µM, compound concentration 1 uM, replicate 2
[3] = 12 h, 10 µM, compound concentration 10 uM, replicate 1
[4] = 12 h, 10 µM, compound concentration 10 uM, replicate 2
[5] = 24 h, 1 µM, compound concentration 1 uM, replicate 1
[6] = 24 h, 1 µM, compound concentration 1 uM, replicate 2
[7] = 24 h, 10 µM, compound concentration 10 uM, replicate 1
[8] = 24 h, 10 µM, compound concentration 10 uM, replicate 2
[9] = 48 h, 1 µM, compound concentration 1 uM, replicate 1
[10] = 48 h, 1 µM, compound concentration 1 uM, replicate 2
[11] = 48 h, 10 µM, compound concentration 10 uM, replicate 1
[12] = 48 h, 10 µM, compound concentration 10 uM, replicate 2

SMILES: CCc1nn2c(C)cc(C)nc2c1Cc1ccc(-c2nnc(C3CCNCC3)o2)cc1
- Population Apoptotic (%) [1]: 34%
- Population Fragmented Nuclei (%) [1]: 17%
- Population Healthy Nuclei (%) [1]: 63%
- Population Hoechst High Intensity Objects (%) [1]: 2%
- Population Membrane Permeable-Phenotype (%) [1]: 2%
- Population Mitochondria Different-Phenotype (%) [1]: 5%
- Population Mitotic Cells (%) [1]: 65%
- Population Normal (%) [1]: 97%
- Population Pyknosed Nuclei (%) [1]: 19%
- Population Tubulin-Different-Phenotype (%) [1]: 35%
- Total Cell Count [1]: 153
- Population Apoptotic (%) [2]: 45%
- Population Fragmented Nuclei (%) [2]: 19%
- Population Healthy Nuclei (%) [2]: 46%
- Population Hoechst High Intensity Objects (%) [2]: 6%
- Population Mitochondria Different-Phenotype (%) [2]: 13%
- Population Mitotic Cells (%) [2]: 54%
- Population Normal (%) [2]: 93%
- Population Pyknosed Nuclei (%) [2]: 33%
- Population Tubulin-Different-Phenotype (%) [2]: 62%
- Total Cell Count [2]: 167
- Population Apoptotic (%) [3]: 51%
- Population Fragmented Nuclei (%) [3]: 19%
- Population Healthy Nuclei (%) [3]: 62%
- Population Hoechst High Intensity Objects (%) [3]: 5%
- Population Membrane Permeable-Phenotype (%) [3]: 0%
- Population Mitochondria Different-Phenotype (%) [3]: 19%
- Population Mitotic Cells (%) [3]: 48%
- Population Normal (%) [3]: 94%
- Population Pyknosed Nuclei (%) [3]: 18%
- Population Tubulin-Different-Phenotype (%) [3]: 72%
- Total Cell Count [3]: 188
- Population Apoptotic (%) [4]: 14%
- Population Fragmented Nuclei (%) [4]: 38%
- Population Healthy Nuclei (%) [4]: 44%
- Population Hoechst High Intensity Objects (%) [4]: 3%
- Population Membrane Permeable-Phenotype (%) [4]: 5%
- Population Mitochondria Different-Phenotype (%) [4]: 14%
- Population Mitotic Cells (%) [4]: 85%
- Population Normal (%) [4]: 96%
- Population Pyknosed Nuclei (%) [4]: 17%
- Population Tubulin-Different-Phenotype (%) [4]: 79%
- Total Cell Count [4]: 162
- Population Apoptotic (%) [5]: 52%
- Population Fragmented Nuclei (%) [5]: 17%
- Population Healthy Nuclei (%) [5]: 68%
- Population Hoechst High Intensity Objects (%) [5]: 1%
- Population Membrane Permeable-Phenotype (%) [5]: 0%
- Population Mitochondria Different-Phenotype (%) [5]: 3%
- Population Mitotic Cells (%) [5]: 47%
- Population Normal (%) [5]: 98%
- Population Pyknosed Nuclei (%) [5]: 13%
- Population Tubulin-Different-Phenotype (%) [5]: 35%
- Total Cell Count [5]: 153
- Population Apoptotic (%) [6]: 56%
- Population Fragmented Nuclei (%) [6]: 26%
- Population Healthy Nuclei (%) [6]: 49%
- Population Hoechst High Intensity Objects (%) [6]: 7%
- Population Membrane Permeable-Phenotype (%) [6]: 6%
- Population Mitochondria Different-Phenotype (%) [6]: 15%
- Population Mitotic Cells (%) [6]: 43%
- Population Normal (%) [6]: 92%
- Population Pyknosed Nuclei (%) [6]: 23%
- Population Tubulin-Different-Phenotype (%) [6]: 65%
- Total Cell Count [6]: 177
- Population Apoptotic (%) [7]: 53%
- Population Fragmented Nuclei (%) [7]: 17%
- Population Healthy Nuclei (%) [7]: 64%
- Population Hoechst High Intensity Objects (%) [7]: 9%
- Population Membrane Permeable-Phenotype (%) [7]: 0%
- Population Mitochondria Different-Phenotype (%) [7]: 22%
- Population Mitotic Cells (%) [7]: 46%
- Population Normal (%) [7]: 90%
- Population Pyknosed Nuclei (%) [7]: 17%
- Population Tubulin-Different-Phenotype (%) [7]: 79%
- Total Cell Count [7]: 185
- Population Apoptotic (%) [8]: 56%
- Population Fragmented Nuclei (%) [8]: 40%
- Population Healthy Nuclei (%) [8]: 42%
- Population Hoechst High Intensity Objects (%) [8]: 3%
- Population Membrane Permeable-Phenotype (%) [8]: 11%
- Population Mitochondria Different-Phenotype (%) [8]: 16%
- Population Mitotic Cells (%) [8]: 44%
- Population Normal (%) [8]: 96%
- Population Tubulin-Different-Phenotype (%) [8]: 80%
- Total Cell Count [8]: 151
- Population Apoptotic (%) [9]: 76%
- Population Fragmented Nuclei (%) [9]: 21%
- Population Healthy Nuclei (%) [9]: 70%
- Population Hoechst High Intensity Objects (%) [9]: 4%
- Population Membrane Permeable-Phenotype (%) [9]: 1%
- Population Mitochondria Different-Phenotype (%) [9]: 2%
- Population Mitotic Cells (%) [9]: 23%
- Population Normal (%) [9]: 95%
- Population Pyknosed Nuclei (%) [9]: 7%
- Population Tubulin-Different-Phenotype (%) [9]: 32%
- Total Cell Count [9]: 172
- Population Apoptotic (%) [10]: 62%
- Population Fragmented Nuclei (%) [10]: 30%
- Population Healthy Nuclei (%) [10]: 54%
- Population Membrane Permeable-Phenotype (%) [10]: 3%
- Population Mitochondria Different-Phenotype (%) [10]: 12%
- Population Mitotic Cells (%) [10]: 37%
- Population Pyknosed Nuclei (%) [10]: 14%
- Population Tubulin-Different-Phenotype (%) [10]: 54%
- Total Cell Count [10]: 168
- Population Apoptotic (%) [11]: 84%
- Population Fragmented Nuclei (%) [11]: 23%
- Population Healthy Nuclei (%) [11]: 62%
- Population Hoechst High Intensity Objects (%) [11]: 9%
- Population Membrane Permeable-Phenotype (%) [11]: 0%
- Population Mitochondria Different-Phenotype (%) [11]: 16%
- Population Mitotic Cells (%) [11]: 15%
- Population Normal (%) [11]: 90%
- Population Pyknosed Nuclei (%) [11]: 13%
- Population Tubulin-Different-Phenotype (%) [11]: 73%
- Total Cell Count [11]: 208
- Population Apoptotic (%) [12]: 54%
- Population Fragmented Nuclei (%) [12]: 45%
- Population Healthy Nuclei (%) [12]: 47%
- Population Hoechst High Intensity Objects (%) [12]: 2%
- Population Membrane Permeable-Phenotype (%) [12]: 2%
- Population Mitochondria Different-Phenotype (%) [12]: 17%
- Population Mitotic Cells (%) [12]: 45%
- Population Normal (%) [12]: 97%
- Population Pyknosed Nuclei (%) [12]: 7%
- Population Tubulin-Different-Phenotype (%) [12]: 78%
- Total Cell Count [12]: 161

SMILES: N[C@](CC1c2ccccc2Oc2ccccc21)(C(=O)O)[C@H]1C[C@@H]1C(=O)O
- Population Apoptotic (%) [1]: 44%
- Population Fragmented Nuclei (%) [1]: 12%
- Population Healthy Nuclei (%) [1]: 73%
- Population Hoechst High Intensity Objects (%) [1]: 4%
- Population Membrane Permeable-Phenotype (%) [1]: 0%
- Population Mitochondria Different-Phenotype (%) [1]: 1%
- Population Mitotic Cells (%) [1]: 56%
- Population Normal (%) [1]: 95%
- Population Pyknosed Nuclei (%) [1]: 13%
- Population Tubulin-Different-Phenotype (%) [1]: 27%
- Total Cell Count [1]: 189
- Population Apoptotic (%) [2]: 58%
- Population Fragmented Nuclei (%) [2]: 18%
- Population Healthy Nuclei (%) [2]: 59%
- Population Hoechst High Intensity Objects (%) [2]: 1%
- Population Membrane Permeable-Phenotype (%) [2]: 7%
- Population Mitotic Cells (%) [2]: 41%
- Population Normal (%) [2]: 98%
- Population Pyknosed Nuclei (%) [2]: 21%
- Population Tubulin-Different-Phenotype (%) [2]: 37%
- Total Cell Count [2]: 113
- Population Apoptotic (%) [3]: 50%
- Population Fragmented Nuclei (%) [3]: 13%
- Population Healthy Nuclei (%) [3]: 66%
- Population Hoechst High Intensity Objects (%) [3]: 1%
- Population Membrane Permeable-Phenotype (%) [3]: 2%
- Population Mitochondria Different-Phenotype (%) [3]: 2%
- Population Mitotic Cells (%) [3]: 50%
- Population Normal (%) [3]: 98%
- Population Pyknosed Nuclei (%) [3]: 20%
- Population Tubulin-Different-Phenotype (%) [3]: 22%
- Total Cell Count [3]: 203
- Population Apoptotic (%) [4]: 26%
- Population Fragmented Nuclei (%) [4]: 20%
- Population Healthy Nuclei (%) [4]: 59%
- Population Hoechst High Intensity Objects (%) [4]: 7%
- Population Membrane Permeable-Phenotype (%) [4]: 0%
- Population Mitochondria Different-Phenotype (%) [4]: 7%
- Population Mitotic Cells (%) [4]: 73%
- Population Normal (%) [4]: 92%
- Population Tubulin-Different-Phenotype (%) [4]: 33%
- Total Cell Count [4]: 119
- Population Apoptotic (%) [5]: 68%
- Population Fragmented Nuclei (%) [5]: 12%
- Population Healthy Nuclei (%) [5]: 73%
- Population Hoechst High Intensity Objects (%) [5]: 2%
- Population Membrane Permeable-Phenotype (%) [5]: 2%
- Population Mitochondria Different-Phenotype (%) [5]: 2%
- Population Mitotic Cells (%) [5]: 32%
- Population Normal (%) [5]: 97%
- Population Pyknosed Nuclei (%) [5]: 13%
- Population Tubulin-Different-Phenotype (%) [5]: 25%
- Total Cell Count [5]: 183
- Population Apoptotic (%) [6]: 33%
- Population Fragmented Nuclei (%) [6]: 27%
- Population Healthy Nuclei (%) [6]: 49%
- Population Hoechst High Intensity Objects (%) [6]: 4%
- Population Membrane Permeable-Phenotype (%) [6]: 6%
- Population Mitochondria Different-Phenotype (%) [6]: 1%
- Population Mitotic Cells (%) [6]: 66%
- Population Normal (%) [6]: 95%
- Population Pyknosed Nuclei (%) [6]: 22%
- Population Tubulin-Different-Phenotype (%) [6]: 44%
- Total Cell Count [6]: 123
- Population Apoptotic (%) [7]: 57%
- Population Fragmented Nuclei (%) [7]: 10%
- Population Healthy Nuclei (%) [7]: 68%
- Population Hoechst High Intensity Objects (%) [7]: 1%
- Population Membrane Permeable-Phenotype (%) [7]: 1%
- Population Mitochondria Different-Phenotype (%) [7]: 3%
- Population Mitotic Cells (%) [7]: 42%
- Population Normal (%) [7]: 98%
- Population Pyknosed Nuclei (%) [7]: 20%
- Population Tubulin-Different-Phenotype (%) [7]: 30%
- Total Cell Count [7]: 193
- Population Apoptotic (%) [8]: 35%
- Population Fragmented Nuclei (%) [8]: 18%
- Population Healthy Nuclei (%) [8]: 66%
- Population Hoechst High Intensity Objects (%) [8]: 2%
- Population Mitochondria Different-Phenotype (%) [8]: 4%
- Population Mitotic Cells (%) [8]: 64%
- Population Normal (%) [8]: 97%
- Population Pyknosed Nuclei (%) [8]: 15%
- Population Tubulin-Different-Phenotype (%) [8]: 34%
- Total Cell Count [8]: 113
- Population Apoptotic (%) [9]: 62%
- Population Fragmented Nuclei (%) [9]: 17%
- Population Healthy Nuclei (%) [9]: 68%
- Population Hoechst High Intensity Objects (%) [9]: 2%
- Population Membrane Permeable-Phenotype (%) [9]: 0%
- Population Mitochondria Different-Phenotype (%) [9]: 2%
- Population Mitotic Cells (%) [9]: 37%
- Population Normal (%) [9]: 97%
- Population Pyknosed Nuclei (%) [9]: 14%
- Population Tubulin-Different-Phenotype (%) [9]: 26%
- Total Cell Count [9]: 189
- Population Apoptotic (%) [10]: 23%
- Population Fragmented Nuclei (%) [10]: 36%
- Population Healthy Nuclei (%) [10]: 48%
- Population Hoechst High Intensity Objects (%) [10]: 8%
- Population Membrane Permeable-Phenotype (%) [10]: 9%
- Population Mitochondria Different-Phenotype (%) [10]: 5%
- Population Mitotic Cells (%) [10]: 76%
- Population Normal (%) [10]: 91%
- Population Tubulin-Different-Phenotype (%) [10]: 65%
- Total Cell Count [10]: 125
- Population Apoptotic (%) [11]: 45%
- Population Fragmented Nuclei (%) [11]: 14%
- Population Healthy Nuclei (%) [11]: 68%
- Population Hoechst High Intensity Objects (%) [11]: 5%
- Population Membrane Permeable-Phenotype (%) [11]: 1%
- Population Mitochondria Different-Phenotype (%) [11]: 2%
- Population Mitotic Cells (%) [11]: 54%
- Population Normal (%) [11]: 94%
- Population Pyknosed Nuclei (%) [11]: 16%
- Population Tubulin-Different-Phenotype (%) [11]: 32%
- Total Cell Count [11]: 198
- Population Apoptotic (%) [12]: 27%
- Population Fragmented Nuclei (%) [12]: 27%
- Population Healthy Nuclei (%) [12]: 63%
- Population Hoechst High Intensity Objects (%) [12]: 3%
- Population Membrane Permeable-Phenotype (%) [12]: 2%
- Population Mitotic Cells (%) [12]: 72%
- Population Normal (%) [12]: 96%
- Population Pyknosed Nuclei (%) [12]: 9%
- Population Tubulin-Different-Phenotype (%) [12]: 28%
- Total Cell Count [12]: 115
